One data set relates to Streptococcus pyogenes. The experiment in a line: Antibacterial activity against Streptococcus pyogenes after 24 hrs by CLSI method. Type of data set: functional. In outline:
(§1)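 Broth dilution per CLSI; compounds in DMSO, 10 doubling dilutions. Organisms grown overnight on agar, suspended in suitable liquid medium to 0.5 McFarland, then diluted 1 in 10 for final inoculum.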

In data set [1] the test system is Escherichia coli. Briefly: Antibacterial activity against TolC-deficient Escherichia coli after 24 hrs by CLSI method. Type of data set: functional. In short, it runs like this:
as §1

In another data set the test system is Klebsiella pneumoniae. The experiment in a line: Antibacterial activity against Klebsiella pneumoniae after 24 hrs by CLSI method. The data set is classed as functional. In short, it runs like this:
as §1

For the next data set, the system named is Pseudomonas aeruginosa. The experiment in a line: Antibacterial activity against Pseudomonas aeruginosa after 24 hrs by CLSI method. The data set is classed as functional. In short, it runs like this: as §1
The test system of the next data set is Streptococcus pneumoniae. The experiment in a line: Antibacterial activity against Streptococcus pneumoniae after 24 hrs by CLSI method. Type of data set: functional. In short, it runs like this:
as §1

For data set [2], the target named is Voltage-gated inwardly rectifying potassium channel KCNH2 (Homo sapiens, UniProt Q12809). Briefly: Inhibition of human ERG by electrophysiological assay.
Chain of Voltage-gated inwardly rectifying potassium channel KCNH2 (Q12809 whole entry): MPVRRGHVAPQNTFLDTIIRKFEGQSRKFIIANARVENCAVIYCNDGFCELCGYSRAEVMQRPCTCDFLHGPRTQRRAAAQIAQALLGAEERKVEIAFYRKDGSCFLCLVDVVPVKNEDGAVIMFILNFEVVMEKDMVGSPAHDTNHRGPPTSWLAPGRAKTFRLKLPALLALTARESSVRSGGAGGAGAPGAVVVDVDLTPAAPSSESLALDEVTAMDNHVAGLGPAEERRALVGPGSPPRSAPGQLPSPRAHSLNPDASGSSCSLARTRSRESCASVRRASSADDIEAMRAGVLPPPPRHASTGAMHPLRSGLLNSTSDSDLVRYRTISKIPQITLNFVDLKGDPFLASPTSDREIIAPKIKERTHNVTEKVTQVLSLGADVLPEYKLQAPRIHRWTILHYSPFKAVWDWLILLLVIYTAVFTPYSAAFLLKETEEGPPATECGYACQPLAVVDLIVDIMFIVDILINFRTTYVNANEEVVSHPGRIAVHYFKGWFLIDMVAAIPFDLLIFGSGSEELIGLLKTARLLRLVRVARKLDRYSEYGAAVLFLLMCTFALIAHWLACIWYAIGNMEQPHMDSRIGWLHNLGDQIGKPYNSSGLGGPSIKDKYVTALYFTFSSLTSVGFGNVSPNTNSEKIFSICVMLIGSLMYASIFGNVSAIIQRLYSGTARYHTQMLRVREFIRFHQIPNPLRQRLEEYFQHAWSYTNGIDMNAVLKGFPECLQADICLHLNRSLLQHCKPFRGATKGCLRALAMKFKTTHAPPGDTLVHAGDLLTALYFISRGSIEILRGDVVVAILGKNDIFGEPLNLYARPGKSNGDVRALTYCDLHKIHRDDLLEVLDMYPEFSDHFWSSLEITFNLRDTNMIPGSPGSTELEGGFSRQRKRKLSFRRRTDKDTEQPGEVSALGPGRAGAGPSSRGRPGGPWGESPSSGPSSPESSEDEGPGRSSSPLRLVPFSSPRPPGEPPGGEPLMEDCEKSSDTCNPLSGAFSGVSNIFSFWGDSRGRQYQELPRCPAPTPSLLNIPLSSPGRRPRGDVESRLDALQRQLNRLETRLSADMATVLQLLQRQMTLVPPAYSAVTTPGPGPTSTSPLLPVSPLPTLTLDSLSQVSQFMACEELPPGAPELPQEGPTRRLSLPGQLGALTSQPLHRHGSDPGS
The test system of data set [3] is Escherichia coli. Briefly: Antibacterial activity against Escherichia coli after 24 hrs by CLSI method. Type of data set: functional. In outline:
as §1

In another data set the test system is Haemophilus influenzae. Briefly: Antibacterial activity against Haemophilus influenzae after 24 hrs by CLSI method. Type of data set: functional. In short, it runs like this:
as §1

The next data set concerns Staphylococcus aureus. Briefly: Antibacterial activity against Staphylococcus aureus after 24 hrs by CLSI method. Type of data set: functional. In outline:
as §1

Another data set relates to Moraxella catarrhalis. Briefly: Antibacterial activity against Moraxella catarrhalis after 24 hrs by CLSI method. Type of data set: functional. In short, it runs like this:
as §1

A short description of data set [4]: Inhibition of ParC in reconstituted Escherichia coli ParC/ParE assessed as ParE ATPase activity after 24 hrs by ammonium molybdate/malachite green method.
Data set [5] is described as follows: Lipophilicity, log D of the compound by shake flask method using LC-MS analysis. Type of data set: physicochemical. The note with it: octanol/water. In short, it runs like this: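 Shake-flask partitioning, experimental, with LC–MS quantitation.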

Structures are written as SMILES. In brackets after ≈: the same amount, converted by molar mass. Bounds are passed on as bounds.

For the compound `O=C1COc2ccc(CNC3CCN(CCN4C(=O)COc5ccc(-n6cnnn6)cc54)CC3)nc2N1`, the MIC with Streptococcus pyogenes, against Escherichia coli [1], in the data set on Klebsiella pneumoniae, with Pseudomonas aeruginosa, against Streptococcus pneumoniae and in the data set with Escherichia coli [3] was > 10.9 µM in each case. Moreover, the MIC against Haemophilus influenzae, in the data set with Staphylococcus aureus and in the data set with Moraxella catarrhalis was > 10.9 µM each time. Also, the results for the IC50 in data set [2] and in data set [4] were > 100000 nM and 353 nM, respectively. Further, the logD in data set [5] is -0.8.
For the compound `CC(O)c1ccc2c(c1)N(CCN1CCC(NCc3ccc4c(n3)NC(=O)CO4)CC1)C(=O)CO2` (centres undefined), the MIC in the data set on Streptococcus pyogenes was > 16.6 µM; in the data set on Escherichia coli [1] it was 1.1 µM (≈ 0.53 µg/mL); against Klebsiella pneumoniae it was > 16.6 µM; against Pseudomonas aeruginosa, > 16.6 µM; in the data set on Streptococcus pneumoniae it was > 16.6 µM; against Escherichia coli [3], > 16.6 µM. Further, the MIC in the data set with Haemophilus influenzae was 4.2 µM (≈ 2.02 µg/mL); in the data set with Staphylococcus aureus, > 16.6 µM; against Moraxella catarrhalis, > 16.6 µM. The compound also registered a logD in data set [5] of 0.3.
For `O=C1COc2ccc(CNC3CCN(CCN4C(=O)COc5ccc(O)cc54)CC3)nc2N1`, the MIC was 1.1 µM (≈ 0.499 µg/mL) with Streptococcus pyogenes; 0.1 µM (≈ 0.0453 µg/mL) against Escherichia coli [1]; > 17.7 µM with Klebsiella pneumoniae; 17.7 µM (≈ 8.03 µg/mL) in the data set with Pseudomonas aeruginosa; 8.8 µM (≈ 3.99 µg/mL) against Streptococcus pneumoniae; 4.4 µM (≈ 2 µg/mL) against Escherichia coli [3]. Further, the MIC against Haemophilus influenzae was 0.3 µM (≈ 0.136 µg/mL); against Staphylococcus aureus, 17.7 µM (≈ 8.03 µg/mL); in the data set with Moraxella catarrhalis it was 0.1 µM (≈ 0.0453 µg/mL). In addition, the IC50 in [4] turned out to be 36 nM. Also, in data set [5], the logD was 0.5.
Regarding `O=C1COc2ccc(CNC3CCN(CCN4C(=O)COc5ccc(Br)cc54)CC3)nc2N1`, the MIC with Escherichia coli [1] was < 0.02 µM; in the data set on Klebsiella pneumoniae it was 3.9 µM (≈ 2.01 µg/mL); against Pseudomonas aeruginosa, 7.7 µM (≈ 3.98 µg/mL); with Streptococcus pneumoniae, 0.3 µM (≈ 0.155 µg/mL); in the data set with Escherichia coli [3] it was 0.5 µM (≈ 0.258 µg/mL); with Haemophilus influenzae it was 0.1 µM (≈ 0.0516 µg/mL). For the same compound, the results for the MIC with Staphylococcus aureus and in the data set on Moraxella catarrhalis were 0.1 µM (≈ 0.0516 µg/mL) and < 0.015 µM, respectively. In addition, in data set [4], the IC50 worked out at 18 nM. For the same compound, the logD in data set [5] was determined as 1.4.
As for `O=C1COc2ccc(CNC3CCN(CCN4C(=O)COc5ccc(NC(=O)C(F)(F)F)cc54)CC3)nc2N1`, the MIC was > 16.1 µM with Streptococcus pyogenes; 8.1 µM (≈ 4.44 µg/mL) in the data set on Escherichia coli [1]; > 16.1 µM with Klebsiella pneumoniae; > 16.1 µM against Pseudomonas aeruginosa; > 16.1 µM with Streptococcus pneumoniae; > 16.1 µM with Escherichia coli [3]. In addition, the results for the MIC against Haemophilus influenzae, with Staphylococcus aureus and against Moraxella catarrhalis were 16.1 µM (≈ 8.83 µg/mL), > 16.1 µM and 16.1 µM (≈ 8.83 µg/mL), respectively. For the same compound, the IC50 in data set [2] was > 100000 nM. In [5], this compound came in with a logD of 0.2.
Take `O=C1COc2ccc(CNC3CCN(CCN4C(=O)COc5ccc(C(=O)O)cc54)CC3)nc2N1`: the MIC against Streptococcus pyogenes was > 13.5 µM; in the data set with Escherichia coli [1], > 12.7 µM; with Klebsiella pneumoniae it was > 13.5 µM; in the data set with Pseudomonas aeruginosa, > 13.5 µM; in the data set on Streptococcus pneumoniae, > 13.5 µM; in the data set on Escherichia coli [3], > 13.5 µM. Moreover, the MIC with Haemophilus influenzae, in the data set on Staphylococcus aureus and in the data set on Moraxella catarrhalis was > 13.5 µM throughout. Also, in data set [4], the IC50 was found to be 4680 nM. The logD in [5] was -1.6.
Turning to `COC(=O)c1ccc2c(c1)N(CCN1CCC(NCc3ccc4c(n3)NC(=O)CO4)CC1)C(=O)CO2`, the MIC was 2 µM (≈ 0.991 µg/mL) against Streptococcus pyogenes; 0.1 µM (≈ 0.0496 µg/mL) with Escherichia coli [1]; 16.1 µM (≈ 7.98 µg/mL) in the data set with Klebsiella pneumoniae; > 16.1 µM in the data set with Pseudomonas aeruginosa; 8.1 µM (≈ 4.01 µg/mL) against Streptococcus pneumoniae; 4 µM (≈ 1.98 µg/mL) in the data set on Escherichia coli [3]. In addition, the MIC came out at 0.5 µM (≈ 0.248 µg/mL) in the data set with Haemophilus influenzae, 1 µM (≈ 0.496 µg/mL) against Staphylococcus aureus and 0.1 µM (≈ 0.0496 µg/mL) with Moraxella catarrhalis. In addition, the IC50 in data set [4] stood at 78 nM. Also, the logD in data set [5] amounted to 0.8.
With `CN(C)S(=O)(=O)c1ccc2c(c1)N(CCN1CCC(NCc3ccc4c(n3)NC(=O)CO4)CC1)C(=O)CO2`, the MIC in the data set with Streptococcus pyogenes was > 14.6 µM; against Escherichia coli [1], 7.3 µM (≈ 3.98 µg/mL); with Pseudomonas aeruginosa it was > 14.6 µM; in the data set on Streptococcus pneumoniae, > 14.6 µM; against Escherichia coli [3] it was > 14.6 µM; in the data set with Haemophilus influenzae it was 14.7 µM (≈ 8.01 µg/mL). For the same compound, the MIC against Staphylococcus aureus and against Moraxella catarrhalis was > 14.6 µM throughout. In [5], the logD came to 0.2.
On to `CS(=O)(=O)c1ccc2c(c1)N(CCN1CCC(NCc3ccc4c(n3)NC(=O)CO4)CC1)C(=O)CO2`, for which the MIC with Streptococcus pyogenes was 15.5 µM (≈ 7.99 µg/mL); against Escherichia coli [1], 1 µM (≈ 0.516 µg/mL); against Pseudomonas aeruginosa, > 15.5 µM; in the data set on Streptococcus pneumoniae, 15.5 µM (≈ 7.99 µg/mL); against Escherichia coli [3], > 15.5 µM; in the data set on Haemophilus influenzae, 3.9 µM (≈ 2.01 µg/mL). Moreover, the MIC with Staphylococcus aureus is > 15.5 µM; with Moraxella catarrhalis it was 3.9 µM (≈ 2.01 µg/mL). In addition, the log distribution coefficient (logD) in data set [5] is -0.5.

(Values after ChEMBL document CHEMBL1821639, “Exploring Left-Hand-Side substitutions in the benzoxazinone series of 4-amino-piperidine bacterial type IIa topoisomerase inhibitors” (Bioorg Med Chem Lett, 2011).)
